In ChEMBL document CHEMBL3864121, “Development of ebsulfur analogues as potent antibacterials against methicillin-resistant Staphylococcus aureus” (Bioorg Med Chem, 2016):

Columns and labels:
Format in all cases: functional
Staphylococcus aureus [1] = experiment: Antibacterial activity against methicillin-sensitive Staphylococcus aureus ATCC 6538 measured after overnight incubation by broth double-dilution method
Summary of the method: (§1)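 MIC by broth double-dilution in liquid Mueller-Hinton medium. Values are reported in µg/mL.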

Staphylococcus aureus [2] = experiment: Antibacterial activity against methicillin-sensitive Staphylococcus aureus ATCC 25923 measured after overnight incubation by broth double-dilution method; summary of the method: as §1
Staphylococcus aureus [3] = experiment: Antibacterial activity against methicillin-sensitive Staphylococcus aureus ATCC 29213 measured after overnight incubation by broth double-dilution method; summary of the method: as §1
Staphylococcus aureus [4] = experiment: Antibacterial activity against methicillin-resistant Staphylococcus aureus ATCC 33591 measured after overnight incubation by broth double-dilution method; summary of the method: as §1
Staphylococcus aureus [5] = experiment: Antibacterial activity against methicillin-resistant Staphylococcus aureus 1 measured after overnight incubation by broth double-dilution method; summary of the method: as §1
Staphylococcus aureus [6] = experiment: Antibacterial activity against methicillin-resistant Staphylococcus aureus 2 measured after overnight incubation by broth double-dilution method; summary of the method: as §1
Staphylococcus aureus [7] = experiment: Antibacterial activity against methicillin-resistant Staphylococcus aureus BRS3 measured after overnight incubation by broth double-dilution method; summary of the method: as §1
Staphylococcus aureus [8] = experiment: Antibacterial activity against methicillin-resistant Staphylococcus aureus C1 measured after overnight incubation by broth double-dilution method; summary of the method: as §1
Staphylococcus aureus [9] = experiment: Antibacterial activity against methicillin-resistant Staphylococcus aureus C2 measured after overnight incubation by broth double-dilution method; summary of the method: as §1
Staphylococcus aureus [10] = experiment: Antibacterial activity against methicillin-resistant Staphylococcus aureus C7 measured after overnight incubation by broth double-dilution method; summary of the method: as §1
Staphylococcus aureus [11] = experiment: Antibacterial activity against methicillin-resistant Staphylococcus aureus C14 measured after overnight incubation by broth double-dilution method; summary of the method: as §1
Staphylococcus aureus [12] = experiment: Antibacterial activity against methicillin-resistant Staphylococcus aureus C16 measured after overnight incubation by broth double-dilution method; summary of the method: as §1
Staphylococcus aureus [13] = experiment: Antibacterial activity against methicillin-resistant Staphylococcus aureus C19 measured after overnight incubation by broth double-dilution method; summary of the method: as §1
Staphylococcus aureus [14] = experiment: Antibacterial activity against methicillin-resistant Staphylococcus aureus G1 measured after overnight incubation by broth double-dilution method; summary of the method: as §1
Staphylococcus aureus [15] = experiment: Antibacterial activity against methicillin-resistant Staphylococcus aureus G6 measured after overnight incubation by broth double-dilution method; summary of the method: as §1
Staphylococcus aureus [16] = experiment: Antibacterial activity against methicillin-resistant Staphylococcus aureus G12 measured after overnight incubation by broth double-dilution method; summary of the method: as §1
Staphylococcus aureus [17] = experiment: Antibacterial activity against methicillin-resistant Staphylococcus aureus G14 measured after overnight incubation by broth double-dilution method; summary of the method: as §1
Staphylococcus aureus [18] = experiment: Antibacterial activity against methicillin-resistant Staphylococcus aureus NRS4 measured after overnight incubation by broth double-dilution method; summary of the method: as §1
Staphylococcus aureus [19] = experiment: Antibacterial activity against methicillin-resistant Staphylococcus aureus NRS51 measured after overnight incubation by broth double-dilution method; summary of the method: as §1
Staphylococcus aureus [20] = experiment: Antibacterial activity against methicillin-resistant Staphylococcus aureus NRS77 measured after overnight incubation by broth double-dilution method; summary of the method: as §1
Staphylococcus aureus [21] = experiment: Antibacterial activity against methicillin-resistant Staphylococcus aureus S14 measured after overnight incubation by broth double-dilution method; summary of the method: as §1
Staphylococcus aureus [22] = experiment: Antibacterial activity against methicillin-resistant Staphylococcus aureus S17 measured after overnight incubation by broth double-dilution method; summary of the method: as §1
Staphylococcus aureus [23] = experiment: Antibacterial activity against methicillin-resistant Staphylococcus aureus S22 measured after overnight incubation by broth double-dilution method; summary of the method: as §1
Staphylococcus aureus [24] = experiment: Antibacterial activity against methicillin-resistant Staphylococcus aureus S24 measured after overnight incubation by broth double-dilution method; summary of the method: as §1
Staphylococcus aureus [25] = experiment: Antibacterial activity against methicillin-resistant Staphylococcus aureus USA200 measured after overnight incubation by broth double-dilution method; summary of the method: as §1
Staphylococcus aureus [26] = experiment: Antibacterial activity against methicillin-resistant Staphylococcus aureus USA300 measured after overnight incubation by broth double-dilution method; summary of the method: as §1
Staphylococcus aureus [27] = experiment: Antibacterial activity against methicillin-resistant Staphylococcus aureus USA600 measured after overnight incubation by broth double-dilution method; summary of the method: as §1
[28] = system: Staphylococcus epidermidis; experiment: Antibacterial activity against Staphylococcus epidermidis ATCC 35984 measured after overnight incubation by broth double-dilution method; details: RP62A
Summary of the method: (§2)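 MIC by broth double-dilution in Mueller-Hinton medium. Re-testing at the time-kill inoculum used 1×10^6 CFU/mL.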

Enterococcus faecalis [29] = experiment: Antibacterial activity against Enterococcus faecalis ATCC 49533 measured after overnight incubation by broth double-dilution method; summary of the method: as §2
Enterococcus faecium = experiment: Antibacterial activity against Enterococcus faecium BM4105-RF measured after overnight incubation by broth double-dilution method; summary of the method: as §1
Enterococcus = experiment: Antibacterial activity against Vancomycin-resistant Enterococcus measured after overnight incubation by broth double-dilution method; summary of the method: as §1
Listeria monocytogenes = experiment: Antibacterial activity against Listeria monocytogenes ATCC 19115 measured after overnight incubation by broth double-dilution method; summary of the method: as §2
[30] = system: Mycolicibacterium smegmatis; experiment: Antibacterial activity against Mycobacterium smegmatis MC2-155 measured after overnight incubation by broth double-dilution method; details: str. MC2 155; summary of the method: as §1
Staphylococcus aureus [31] = experiment: Antibacterial activity against methicillin-resistant Staphylococcus aureus USA100 measured after overnight incubation by broth double-dilution method; summary of the method: as §1
Enterococcus faecalis [32] = experiment: Antibacterial activity against Enterococcus faecalis ATCC 29212 measured after overnight incubation by broth double-dilution method; summary of the method: as §2

Measured: MIC

O=c1c2ccccc2sn1-c1ccc(Br)cc1
15.6 µg/mL: Enterococcus faecalis [29]
7.8 µg/mL: Enterococcus faecium
1 µg/mL: Staphylococcus aureus [10]
3.9 µg/mL: Staphylococcus aureus [5] | Staphylococcus aureus [7] | Staphylococcus aureus [11] | Staphylococcus aureus [12] | Staphylococcus aureus [15] | Staphylococcus aureus [18] | Staphylococcus aureus [22] | Staphylococcus aureus [25] | Staphylococcus aureus [26] | Staphylococcus aureus [27]
2 µg/mL: Staphylococcus aureus [1] | Staphylococcus aureus [2] | Staphylococcus aureus [3] | Staphylococcus aureus [6] | Staphylococcus aureus [8] | Staphylococcus aureus [9] | Staphylococcus aureus [13] | Staphylococcus aureus [14] | Staphylococcus aureus [16] | Staphylococcus aureus [17] | Staphylococcus aureus [19] | Staphylococcus aureus [20] | Staphylococcus aureus [23] | Staphylococcus aureus [24] | [28] | Enterococcus | Listeria monocytogenes
0.5 µg/mL: Staphylococcus aureus [4] | [30]
≤ 0.25 µg/mL: Staphylococcus aureus [21]

C#Cc1ccc(-n2sc3ccccc3c2=O)cc1
< 125 µg/mL: Enterococcus faecalis [29]
7.8 µg/mL: Enterococcus faecium
1 µg/mL: Staphylococcus aureus [3] | Staphylococcus aureus [4]
0.5 µg/mL: Staphylococcus aureus [21]
2 µg/mL: Staphylococcus aureus [6] | Staphylococcus aureus [8] | Staphylococcus aureus [9] | Staphylococcus aureus [10] | Staphylococcus aureus [13] | Staphylococcus aureus [14] | Staphylococcus aureus [23] | Staphylococcus aureus [24] | Staphylococcus aureus [31] | [28] | Enterococcus
3.9 µg/mL: Staphylococcus aureus [2] | Staphylococcus aureus [5] | Staphylococcus aureus [16] | Staphylococcus aureus [17] | Staphylococcus aureus [19] | Staphylococcus aureus [20] | Staphylococcus aureus [22] | Staphylococcus aureus [25] | Staphylococcus aureus [26] | Listeria monocytogenes | [30]

CC(C)(C)n1sc2ccccc2c1=O
2 µg/mL: Staphylococcus aureus [21]
125 µg/mL: Enterococcus faecalis [29]
7.8 µg/mL: Enterococcus faecium
3.9 µg/mL: Staphylococcus aureus [4] | Enterococcus | Listeria monocytogenes | [30]
15.6 µg/mL: Staphylococcus aureus [1] | Staphylococcus aureus [2] | Staphylococcus aureus [3] | Staphylococcus aureus [6] | Staphylococcus aureus [7] | Staphylococcus aureus [10] | Staphylococcus aureus [11] | Staphylococcus aureus [12] | Staphylococcus aureus [15] | Staphylococcus aureus [16] | Staphylococcus aureus [17] | Staphylococcus aureus [18] | Staphylococcus aureus [20] | Staphylococcus aureus [22] | Staphylococcus aureus [23] | Staphylococcus aureus [24] | Staphylococcus aureus [31] | Staphylococcus aureus [25] | Staphylococcus aureus [26] | Staphylococcus aureus [27] | [28] | Enterococcus faecalis [32]
